Laboratory results: ChEMBL document CHEMBL1125057, “Synthesis and antihypertensive activity of 4-(substituted-carbonylamino)-2H-1-benzopyrans” (1990)

How the values were obtained:
Assay type in all cases: functional
Rattus norvegicus [1] = test: Systolic blood pressure was measured at intervals from 1 to 6 hr in groups of six rats after oral administration of a dose of 10 mg/kg
Procedure, shortened: (§1)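 Conscious spontaneously hypertensive rats of Okamoto origin, 14-24 weeks old, with systolic pressure >180 mmHg, were used in groups of six. Dosing was oral by esophageal needle as a solution or suspension in 1% w/v methylcellulose. Systolic pressure was taken by tail-cuff before dosing and at intervals up to 6 h postdose. Each determination was the mean of at least six recordings.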

Rattus norvegicus [2] = test: Systolic blood pressure was measured at intervals from 1 to 6 hr in groups of six rats after oral administration of a dose of 1 mg/kg; procedure, shortened: as §1
Rattus norvegicus [3] = test: Systolic blood pressure at intervals from 1 to 6 hr in groups of six rats after 0.3 mg/kg p.o. administration.; conditions: route oral; procedure, shortened: as §1
Rattus norvegicus [4] = test: Systolic blood pressure was measured at intervals from 1 to 6 hr in groups of six rats after oral administration of a dose of 1.0 mg/kg; procedure, shortened: as §1
Oryctolagus cuniculus = species on record: Oryctolagus cuniculus; test: Increase in rubidium-86 efflux in rabbit isolated mesenteric artery over basal rate
Procedure, shortened: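 Segments (10-20 mg wet weight) of New Zealand White rabbit mesenteric artery were held 30 min in aerated (19:1 O2-CO2) HEPES buffer, pH 7.4, at 37 °C. They were loaded with 100-200 µCi rubidium-86 over 90 min, then moved every 3 min through label-free buffer. Compound at 1 × 10^-5 M was present over min 30-48. Efflux was counted by liquid scintillation. Value is the maximum rate coefficient over min 30-45 as a percentage of basal (mean over min 21-30), ± standard error.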

Rattus norvegicus [5] = test: Systolic blood pressure was measured at intervals from 1 to 6 hr in groups of six rats after oral administration of a dose of 0.1 mg/kg; procedure, shortened: as §1
Rattus norvegicus [6] = test: Systolic blood pressure was measured at intervals from 1 to 6 hr in groups of six rats after oral administration of a dose of 3 mg/kg; procedure, shortened: as §1
Rattus norvegicus [7] = test: Systolic blood pressure was measured at intervals from 1 to 6 h in groups of six rats after oral administration of a dose of 1 mg/kg; procedure, shortened: as §1
Rattus norvegicus [8] = test: Systolic blood pressure was measured at intervals from 1 to 6 hr in groups of six rats after oral administration of a dose of 10.0 mg/kg; procedure, shortened: as §1

| SMILES | Decrease in blood pressure (Rattus norvegicus [1]) | Decrease in blood pressure (Rattus norvegicus [3]) | Decrease in blood pressure (Rattus norvegicus [4]) | further results |
| --- | --- | --- | --- | --- |
| CCOC(=O)C(=O)NC1c2cc(C#N)ccc2OC(C)(C)[C@H]1O (some centres not stated) | 12% | – | – | – |
| CC(=O)NC1c2cc(Cl)ccc2OC(C)(C)[C@H]1O (some centres not stated) | 34% | – | – | Decrease in blood pressure (Rattus norvegicus [2]): 8% |
| CC(=O)NC1CC(C)(C)Oc2ccc(C#N)cc21 (configuration not stated) | – | 18% | 44% | – |
| CNC(=O)NC1c2cc(C#N)ccc2OC(C)(C)[C@H]1O (some centres not stated) | – | 31% | 61% | Increase (Oryctolagus cuniculus): 63%; Decrease in blood pressure (Rattus norvegicus [5]): 14% |
| CC1(C)Oc2ccc(C#N)cc2C(NC(=O)c2ccc3ccccc3c2)[C@@H]1O (some centres not stated) | 35% | – | – | Decrease in blood pressure (Rattus norvegicus [2]): 6%; Increase (Oryctolagus cuniculus): 17% |
| CC1(C)Oc2ccc(C#N)cc2C(N2CCCC2=O)C1O (configuration not stated) [CROMAKALIM] | – | 39% | 47% | Increase (Oryctolagus cuniculus): 110%; Decrease in blood pressure (Rattus norvegicus [5]): 13% |
| CC1(C)Oc2ccc(C#N)cc2C(NC(=O)c2ccccc2)[C@@H]1O (some centres not stated) | – | 16% | 41% | – |
| CC1(C)Oc2ccc(C#N)cc2C(NC=O)[C@@H]1O (some centres not stated) | 26% | – | – | Decrease in blood pressure (Rattus norvegicus [2]): 10% |
| CC1(C)Oc2ccc(C#N)cc2C(NC(=O)NC(=O)C(Cl)(Cl)Cl)[C@@H]1O (some centres not stated) | 28% | – | – | Decrease in blood pressure (Rattus norvegicus [2]): 13% |
| CC(=O)NC1c2cc(C(C)=O)ccc2OC(C)(C)[C@H]1O (some centres not stated) | – | 23% | 61% | Increase (Oryctolagus cuniculus): 38%; Decrease in blood pressure (Rattus norvegicus [5]): 20% |
| CC(=O)N(C)C1c2cc(C#N)ccc2OC(C)(C)[C@H]1O (some centres not stated) | – | 11% | 31% | – |
| CC(=O)Nc1cc2c(cc1[N+](=O)[O-])C(NC(C)=O)[C@H](O)C(C)(C)O2 (some centres not stated) | – | 38% | – | Decrease in blood pressure (Rattus norvegicus [5]): 9% |
| CC1(C)Oc2ccc(C#N)cc2C(NC(=O)c2ccccn2)[C@@H]1O (some centres not stated) | – | 36% | – | Increase (Oryctolagus cuniculus): 53%; Decrease in blood pressure (Rattus norvegicus [5]): 22% |
| CC1(C)Oc2ccc(C#N)cc2C(NC(=O)c2cccnc2)[C@@H]1O (some centres not stated) | – | 27% | 43% | – |
| CC(=O)NC1c2cc(C#N)c([N+](=O)[O-])cc2OC(C)(C)[C@H]1O (some centres not stated) | – | 46% | – | Decrease in blood pressure (Rattus norvegicus [5]): 26% |
| CC(=O)NC1c2cc(C#N)ccc2OC(C)(C)[C@H]1O (some centres not stated) | – | 47% | 67% | Increase (Oryctolagus cuniculus): 59%; Decrease in blood pressure (Rattus norvegicus [5]): 18% |
| CC1(C)Oc2ccc(C#N)cc2C(NC(=O)Nc2ccccc2)[C@@H]1O (some centres not stated) | 13% | – | – | – |
| CC(=O)Nc1cc2c(cc1[N+](=O)[O-])OC(C)(C)[C@@H](O)C2NC(C)=O (some centres not stated) | – | – | – | Decrease in blood pressure (Rattus norvegicus [6]): 16% |
| CC1(C)Oc2ccc(C#N)cc2C(NC(=O)c2ccoc2)[C@@H]1O (some centres not stated) | – | 19% | 35% | – |
| CC(=O)NC1c2cc(C#N)ccc2OC(C)(C)[C@H]1OC(C)=O (some centres not stated) | – | 34% | – | Decrease in blood pressure (Rattus norvegicus [5]): 9%; Decrease in blood pressure (Rattus norvegicus [7]): 61% |

| SMILES | Decrease in blood pressure (Rattus norvegicus [1]) | Decrease in blood pressure (Rattus norvegicus [3]) | Decrease in blood pressure (Rattus norvegicus [4]) | further results |
| --- | --- | --- | --- | --- |
| CC1(C)Oc2ccc(C#N)cc2C(NC(=O)CCl)[C@@H]1O (some centres not stated) | 28% | – | – | – |
| CNCC(=O)NC1c2cc(C#N)ccc2OC(C)(C)[C@H]1O (some centres not stated) | 15% | – | – | – |
| CCN(C(C)=O)C1c2cc(C#N)ccc2OC(C)(C)[C@H]1O (some centres not stated) | – | 14% | 22% | – |
| CC(=O)NC1c2ccccc2OC(C)(C)[C@H]1O (some centres not stated) | 13% | – | – | – |
| CCOC(=O)NC1c2cc(C#N)ccc2OC(C)(C)[C@H]1O (some centres not stated) | – | – | – | Decrease in blood pressure (Rattus norvegicus [2]): 13%; Decrease in blood pressure (Rattus norvegicus [8]): 54%; Decrease in blood pressure (Rattus norvegicus [6]): 22% |
| CC1(C)Oc2ccc(C#N)cc2C(NC(=O)c2c[nH]c3ccccc23)[C@@H]1O (some centres not stated) | 13% | – | – | – |
| COCC(=O)NC1c2cc(C#N)ccc2OC(C)(C)[C@H]1O (some centres not stated) | – | 16% | 32% | – |
| CCCCC(=O)NC1c2cc(C#N)ccc2OC(C)(C)[C@H]1O (some centres not stated) | 64% | – | – | Decrease in blood pressure (Rattus norvegicus [6]): 18% |
| CC(=S)NC1c2cc(C#N)ccc2OC(C)(C)[C@H]1O (some centres not stated) | – | 26% | 53% | – |
| C/N=C(/S)NC1c2cc(C#N)ccc2OC(C)(C)[C@H]1O (some centres not stated) | – | – | – | Decrease in blood pressure (Rattus norvegicus [2]): 16%; Decrease in blood pressure (Rattus norvegicus [8]): 50%; Decrease in blood pressure (Rattus norvegicus [6]): 33% |
| CC1(C)Oc2ccc(C#N)cc2C(NC(=O)c2ccco2)[C@@H]1O (some centres not stated) | – | 11% | 54% | – |
| CC1(C)Oc2ccc(C#N)cc2C(NC(N)=O)[C@@H]1O (some centres not stated) | – | – | – | Decrease in blood pressure (Rattus norvegicus [2]): 18%; Decrease in blood pressure (Rattus norvegicus [8]): 56%; Decrease in blood pressure (Rattus norvegicus [6]): 46% |
| CCC(=O)NC1c2cc(C#N)ccc2OC(C)(C)[C@H]1O (some centres not stated) | – | 10% | 29% | – |
| CC(C)(C)NC(=O)NC1c2cc(C#N)ccc2OC(C)(C)[C@H]1O (some centres not stated) | 8% | – | – | – |
| CCCN(C(C)=O)C1c2cc(C#N)ccc2OC(C)(C)[C@H]1O (some centres not stated) | – | – | – | Decrease in blood pressure (Rattus norvegicus [2]): 24%; Decrease in blood pressure (Rattus norvegicus [6]): 58% |
| CC1(C)Oc2ccc(C#N)cc2C(NC(=O)c2ccc[nH]2)[C@@H]1O (some centres not stated) | – | 12% | 50% | – |
| CC(N/C(=N\C#N)Nc1ccncc1)C(C)(C)C (configuration not stated) [PINACIDIL ANHYDROUS] | – | – | – | Decrease in blood pressure (Rattus norvegicus [2]): 11%; Increase (Oryctolagus cuniculus): 72%; Decrease in blood pressure (Rattus norvegicus [6]): 39% |
| CCCCNC(=O)NC1c2cc(C#N)ccc2OC(C)(C)[C@H]1O (some centres not stated) | 29% | – | – | Decrease in blood pressure (Rattus norvegicus [2]): 11% |
| CC(=O)NC1c2cc(Br)c([N+](=O)[O-])cc2OC(C)(C)[C@H]1O (some centres not stated) | – | 25% | 51% | – |
| CC(=O)NC1=CC(C)(C)Oc2ccc(C#N)cc21 | – | – | – | Decrease in blood pressure (Rattus norvegicus [2]): 20%; Decrease in blood pressure (Rattus norvegicus [6]): 52% |
